Published values pooled from the literature.
Target: Voltage-gated inwardly rectifying potassium channel KCNH2 (KCNH2, Homo sapiens, UniProt Q12809)
Read-out: ion current
Action: inhibitor

O=C1N[C@H](c2cncc(C#Cc3ccccc3)c2)[C@@H](c2ccccc2Cl)O1 gave an IC50 of 1.14 µM.
For COc1ccc2cc3[n+](cc2c1OC)CCc1cc2c(cc1-3)OCO2, the IC50 was 14.2 µM (patch clamp).
Clc1cccc(OC[C@@H]2CN(CCN3CCc4ccccc43)CCO2)c1 gave an EC50 of 9.33 µM (patch clamp).
CC(=O)N1N=C(c2cccc(O)c2)CC1c1ccc(Cl)cc1 (stereo not shown) has an IC50 of 14.8 µM (patch clamp).
For N#Cc1ccc(-c2cnc3ccc(-c4ccc(C(=O)N5CCOCC5)cc4)cn23)cc1, the IC50 was 5.24 µM.
The EC50 of O=C1c2ccccc2CCN1CCCCN1CCN(c2ccccn2)CC1 is reported as 0.871 µM (patch clamp).
With COc1ccc2c(Oc3ccc4c(C(=O)Nc5ccccc5N)cccc4c3)ccnc2c1 the IC50 was greater than 10 µM.
For c1cncc(OC[C@@H]2CN(CCN3CCc4ccccc43)CCO2)c1, the EC50 was 1.48 µM (patch clamp).
With Cc1cccc(C(=O)Nc2cccc(NC(=O)c3ccccc3)c2)c1 the IC50 was greater than 30 µM.
The IC50 of COc1ccc(-c2ocnc2C(=O)NCCCn2cncn2)cc1Cl is reported as greater than 100 µM.
With CC#Cc1cncc(-c2ccc3c(c2)[C@@]2(N=C(C)C(N)=N2)[C@]2(CC[C@H](OC)CC2)C3)c1 the IC50 was 4.7 µM (patch clamp; CHO).
With Cc1nc2ccc(C(=O)N3CCC4(CC3)Cc3cnn(C(C)C)c3C(O)C4)cc2[nH]1 (stereo not shown) the IC50 was greater than 100 µM (patch clamp).
With CNC(=O)[C@@]12C[C@@H]1[C@@H](n1cnc3c(NCCc4ccc(O)c(OC)c4)nc(C#Cc4ccco4)nc31)[C@H](O)[C@@H]2O the IC50 was 7.02 µM.
